Source: PubChem
OX1R antag-1: antagonists of human orexin 1 receptor; O43613; CHO/OX1R cells, Fluo-8 calcium fluorescence, orexin A; inhibition, % at 5 µM; 330,000 compounds, 0.43% hits; AID 434989;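 active means inhibition above its plate's threshold, mean inhibition of all tested compounds on the plate plus 3 SD, cut at about 37% in these data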;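 further: 0% = orexin A challenge wells and 100% = SB-334867-A antagonist wells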
Target sequence (O43613 whole entry, looked up): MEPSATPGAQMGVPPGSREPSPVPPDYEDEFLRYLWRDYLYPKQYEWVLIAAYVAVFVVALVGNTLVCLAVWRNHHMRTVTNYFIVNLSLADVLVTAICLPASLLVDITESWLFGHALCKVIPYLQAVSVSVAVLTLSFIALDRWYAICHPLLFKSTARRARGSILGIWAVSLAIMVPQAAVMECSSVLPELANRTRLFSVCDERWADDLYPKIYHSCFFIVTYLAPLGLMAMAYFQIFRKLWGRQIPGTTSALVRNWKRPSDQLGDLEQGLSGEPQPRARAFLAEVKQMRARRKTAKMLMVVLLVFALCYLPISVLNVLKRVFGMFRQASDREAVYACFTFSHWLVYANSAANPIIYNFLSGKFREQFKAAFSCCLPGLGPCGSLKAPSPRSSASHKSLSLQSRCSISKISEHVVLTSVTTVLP
TAAR1 antag: antagonists of human TAAR1. inhibition, % at 3 µM. CHO RD-HGA16 TAAR1, Fluo-8 calcium fluorescence, antagonist. Q96RJ0. 360,000 compounds, 1.5% hits. AID 624466;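 active means inhibition above a per-plate cutoff, the mean inhibition of test compounds on that plate plus 3 SD, cut at about 49% in these data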;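 further: 0% = DMSO plus EC80 beta-PEA response and 100% = DMSO alone without agonist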
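Test system – hTAAR1-expressing CHO RD-HGA16 cells, Gα16-coupled · Also added – β-PEA at EC80 concentration, post-compound challenge · Compound – 3 µM, single point · Incubation – dye loading 75 min at 37 °C, then 30 min room temperature · Measured by – Fluo-8 intracellular calcium dye fluorescence, real-time kinetic reads · Benchmarks – vehicle and agonist controls · Replicates – singlicate, one well per test compound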
TAAR1 agonist: agonists of human TAAR1. activation, % at 3 µM. 360,000 compounds, 0.99% hits. CHO RD-HGA16 TAAR1, Fluo-8 calcium fluorescence; vehicle wells 0%, saturating PEA agonist 100%. Q96RJ0;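 active means activation above the mean activation of all test compounds in the run plus 3 SD, cut at about 38% in these data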
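Assay system – CHO-derived RD-HGA16 cells with stable Gα16 and human TAAR1 · Compound dosing – one-point dosing at 3 µM (nominal) · Incubation – 17-24 h seeding, 75 min 37 °C dye, 30 min RT · Measured by – kinetic Fluo-8 calcium fluorescence · Control set – DMSO vehicle as 0%, PEA at EC100 as 100% · Repeats – single well for each compound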
CHO parental Ca: counter-screen: ATP calcium response change in parental CHO cells. parental CHO-K1, ATP-induced calcium, Fluo-8 fluorescence. 330,000 compounds, 0.63% hits. AID 463079. inhibition, % at 5.6 µM;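 active means inhibition above that plate's mean sample inhibition plus 3 SD, cut at about 26% in these data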;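 further: 0% = ATP-challenged DMSO wells and 100% = DMSO wells without ATP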
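test system = CHO parental line | reagent = ATP stimulus | measured by = intracellular calcium via Fluo-8 no-wash fluorescent dye | control set = ATP and no-ATP DMSO wells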
GPR7 antagonist: antagonists of human GPR7 (neuropeptides B/W receptor 1); P48145; GPR7-expressing cells, fluorescence antagonist assay; inhibition, % at 4.4 µM; 290,000 compounds, 1.1% hits; in the data active means inhibition above about 16%, passing the limit was not always enough;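 further: cells stimulated with the agonist NPW; 0% = agonist with vehicle and 100% = vehicle without agonist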
Target sequence (P48145 whole entry, looked up): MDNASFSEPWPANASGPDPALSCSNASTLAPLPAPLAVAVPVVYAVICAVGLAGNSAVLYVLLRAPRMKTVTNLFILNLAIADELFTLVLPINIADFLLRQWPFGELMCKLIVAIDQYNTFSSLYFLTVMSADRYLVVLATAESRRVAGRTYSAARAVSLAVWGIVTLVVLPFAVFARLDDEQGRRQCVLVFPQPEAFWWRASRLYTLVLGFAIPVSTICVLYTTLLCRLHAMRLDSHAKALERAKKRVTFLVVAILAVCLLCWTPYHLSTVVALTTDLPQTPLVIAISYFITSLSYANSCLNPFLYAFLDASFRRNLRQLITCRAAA
OX1R antag-2: OX1R (human) antagonism; OX1R-expressing cells, FRET antagonist read-out; O43613; 330,000 compounds, 1.8% hits; inhibition, % at 6.6 µM; in the data active means inhibition mostly above about 38%, no sharp cut-off; inactive means mostly below about 40%;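 further: 0% = agonist challenge alone and 100% = reference antagonist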
TAAR1 ag conf: human TAAR1 agonism, confirmed. CHO RD-HGA16 TAAR1, Fluo-8 calcium fluorescence; scaled: DMSO 0%, maximal phenethylamine 100%. 2,400 compounds, 82% hits. AID 651783. shares compounds with TAAR1 agonist. activation, % at 3 µM;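 active means activation above a cutoff set at the run's mean compound activation plus 3 SD, cut at about 39% in these data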
Ga16 nonsel ag: nonselective agonism, TAAR1 counter-screen; CHO-Ga16 parental, Fluo-8 calcium fluorescence; normalized to maximal ATP response, DMSO zero; 2,400 compounds, 50% hits; activation, % at 3 µM; shares compounds with TAAR1 agonist;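 active means activation above the run cutoff, the mean activation over all tested wells plus 3 SD, cut at about 12% in these data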;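 further: 0% = DMSO wells and 100% = maximal ATP response on the peak over basal ratio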
TAAR1 desens: human TAAR1 agonist that also desensitizes the receptor. inhibition, % at 3 µM. 2,400 compounds, 46% hits. shares compounds with TAAR1 agonist. CHO RD-HGA16 hTAAR1, Fluo-8 calcium, beta-PEA response inhibition;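 active means inhibition above the run cutoff, the mean inhibition of all test compounds plus 3 SD, cut at about 49% in these data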;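 further: beta-PEA stimulus applied at its EC80; loss of beta-PEA calcium signal after compound pretreatment read as receptor desensitization; 0% = DMSO with beta-PEA at EC80 and 100% = DMSO alone without agonist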
Ga16 nonsel ant: nonselective Ga16 antagonism, counter-screen; CHO-Ga16 ATP-induced calcium, Fluo-8 fluorescence; inhibition, % at 3 µM; 2,400 compounds, 39% hits; shares compounds with TAAR1 agonist; AID 651952;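 active means inhibition above the plate's mean compound inhibition plus 3 SD, computed per plate, cut at about 22% in these data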;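 further: 0% = EC80 ATP with DMSO and 100% = DMSO wells without ATP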
* = called active by the depositor; · = no result given. An excerpt weighted towards active compounds, which were near 4.6% of everything screened.

SMILES | OX1R antag-1 | TAAR1 antag | TAAR1 agonist | CHO parental Ca | GPR7 antagonist | OX1R antag-2 | TAAR1 ag conf | Ga16 nonsel ag | TAAR1 desens | Ga16 nonsel ant
O=C(Nc1ccccc1F)c1ccc(OCc2ccccc2)cc1 | -4 | · | · | 10 | 0 | 8 | · | 1 | · | 13
O=C(O)c1cccc(NS(=O)(=O)c2ccc(C3CCCCC3)cc2)c1 | 5 | · | · | -8 | 15 | 7 | · | · | · | ·
Cc1cc(C)c2nc(N3CCN(C)CC3)c(C#N)cc2c1 | -6 | -27 | 49* | -24 | -9 | 18 | 54* | 2 | 20 | 11
Cc1ccc(-c2nn(-c3ccccc3)cc2CSC(=N)N)cc1 | 4 | 10 | 76* | -2 | 10 | 14 | 84* | 27* | 47 | 25*
O=C(CSc1nc2ccccc2c(=O)n1Cc1ccc(F)cc1)NCc1cccs1 | -23 | 96* | 95* | -20 | -9 | 23 | 92* | 52* | 99* | 68*
N#Cc1ccc(S(=O)(=O)N2CCCc3nc(-c4ccccc4)ccc32)cc1 | · | -1 | 0 | · | · | · | · | · | · | ·
CCOC(=O)N1CCC(N2C(=O)c3ccccc3C2Nc2ccccc2)CC1 (stereo not drawn) | -43 | -26 | -2 | -22 | -4 | 4 | · | · | · | ·
C=CCn1c(N)c(C(=O)Nc2ccc(C)cc2)sc1=S | -11 | 40 | 62* | -7 | 1 | 17 | -4 | -1 | 1 | 12
COc1ccc(OC)c(NC(=O)N2CCc3ccccc3C2)c1 | -27 | -13 | 44* | -17 | -8 | 10 | 57* | 1 | 9 | 11
Cc1ccc(-n2nnc3c(=O)n(Cc4cc(C)ccc4C)cnc32)cc1 | -8 | 95* | 43* | -5 | 24 | 5 | 71* | 35* | 87* | 53*
O=C(O)c1cc(NC(=O)c2ccc3c(c2)C(=O)N(Cc2cccnc2)C3=O)cc(C(=O)O)c1 | 0 | -25 | 0 | 0 | -26 | 15 | · | · | · | ·
O=C(O)CCC(=O)NCC1OCCc2ccccc21 (stereo not drawn) | 5 | 7 | 54* | -3 | -5 | 21 | 16 | 2 | 13 | 8
COc1ccccc1CCn1cnc(-c2ccccc2OC)c1C(C)C | · | 29 | 52* | · | · | · | 79* | 7 | 60* | 14
N#Cc1ccc(C(=O)N2CCCCC2c2cc(C(=O)NCc3ccccc3)no2)cc1 (stereo not drawn) | · | 2 | 4 | · | · | · | · | · | · | ·
O=C(C(=O)N1CCC(CNS(=O)(=O)c2ccccc2)CC1)c1cc2ccccc2o1 | · | -25 | 4 | · | · | · | · | · | · | ·
Cn1c(=O)c2c(nc(N3CCc4ccccc4C3)n2Cc2ccc(Br)cc2)n(C)c1=O | -21 | -16 | 55* | -11 | -14 | 35 | 61* | 7 | 3 | 2
Cc1ccc(C(=O)NNC(=S)NC(=O)c2ccccc2)cc1 | 57* | 106* | 167* | 34* | · | 20 | 136* | 92* | 93* | 79*
O=c1c2nnn(-c3ccc(Cl)cc3)c2ncn1Cc1ccccn1 | -19 | 86* | 476* | -19 | -5 | 19 | 5 | 3 | 2 | 12
O=[N+]([O-])c1cccnc1Oc1ccc(OCc2ccccc2)cc1 | -16 | 16 | 2 | -11 | 1 | 11 | · | · | · | ·
O=C(NCCc1ccccc1)c1ccc(Br)o1 | -9 | 27 | 67* | -17 | -2 | 12 | 77* | 3 | 40 | 1
O=C(Nc1cccc(C(F)(F)F)c1)C1CC(=O)N(Cc2ccco2)C1 (stereo not drawn) | · | -5 | 0 | · | · | · | · | · | · | ·
COc1ccc(CCN2CCC(Nc3nc4ccccc4n3Cc3ccc(F)cc3)CC2)cc1 | 5 | 30 | 59* | 7 | 16 | -1 | 54* | 20* | 23 | 16
CCC(=O)C1CCCN(C(=O)CCc2nnc(-c3ccc4c(c3)OCO4)o2)C1 (stereo not drawn) | -10 | -8 | 1 | -8 | -18 | 12 | · | · | · | ·
CCOC(=O)N1CCC(NC(=O)c2cnn3c(C(F)(F)F)cc(-c4cccc(OC)c4)nc23)CC1 | -12 | 2 | 71* | -25 | · | 10 | 3 | 4 | 19 | 16
CC(Oc1ccc(C(=O)c2ccccc2)cc1)C(=O)Nc1ccc(S(N)(=O)=O)cc1 (stereo not drawn) | 24 | 29 | 74* | 15 | 9 | 5 | 61* | 31* | 47 | 36*
SMILES | OX1R antag-1 | TAAR1 antag | TAAR1 agonist | CHO parental Ca | GPR7 antagonist | OX1R antag-2 | TAAR1 ag conf | Ga16 nonsel ag | TAAR1 desens | Ga16 nonsel ant
CCOC(=O)C1=CCN(S(=O)(=O)c2ccccc2Br)C1c1ccc(Cl)cc1 (stereo not drawn) | · | 28 | 1 | · | · | · | · | · | · | ·
COc1ccc(-c2ccc3c(c2)O[C@H](CN(C)C(=O)Nc2ccccc2F)[C@@H](C)CN([C@H](C)CO)S3(=O)=O)cc1 | · | -17 | 3 | · | · | · | · | · | · | ·
CC(Oc1ccccc1F)C(=O)NNC(=O)c1ccc(F)c(S(=O)(=O)N2CCOCC2)c1 (stereo not drawn) | · | -13 | 0 | · | 1 | · | · | · | · | ·
O=C(CNC(=O)c1ccccc1F)N/N=C\C=C\c1ccccc1 | -9 | 29 | 42* | 1 | -11 | -3 | 67* | 0 | 56* | 3
O=C(CNC(=O)c1ccccc1Cl)N/N=C/C=C/c1ccccc1 | -3 | · | · | 5 | -7 | 8 | · | 3 | · | 9
Cc1cc(NC(=O)c2ccc3c(c2)C(=O)N(C2CCCCC2)C3=O)no1 | -7 | -15 | 3 | -11 | 3 | 10 | · | · | · | ·
Cc1ccnn1CC(=O)N/N=C/c1cccs1 | -12 | -25 | 2 | -13 | -3 | 9 | · | · | · | ·
O=S(=O)(NC1CCCCC1N1CCN(c2ccc(F)cc2)CC1)c1ccccc1 (stereo not drawn) | -13 | -34 | -1 | -27 | 13 | 10 | · | · | · | ·
COC(=O)CSc1nc2c(c(-c3ccco3)c1C#N)CCCC2 | -32 | · | · | -26 | -8 | 40 | · | · | · | ·
Cc1ccc(NS(=O)(=O)c2ccc(C(=O)N3CCC3)cc2)cc1 | -27 | -18 | 12 | -8 | · | 15 | · | · | · | ·
O=C(Nc1ccccc1F)N1CCc2ccccc2C1 | · | -18 | 50* | · | -8 | · | 40* | 1 | 11 | 7
C/C(=N\NC(=O)c1nnn(-c2nonc2N)c1-c1ccc2c(c1)OCO2)c1cccs1 | 4 | 96* | 144* | -2 | -14 | -2 | 127* | 101* | 91* | 61*
